From PubChem
M5 PAM: CHRM5 positive allosteric modulation; P08912; CHO-K1 hM5, Fluo-8 calcium, ACh EC20 PAM; 0% = ACh EC20, 100% = ACh EC100; activation, % at 3 µM; 0.3% of 360,000 active; AID 624038;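 active = activation above the run cutoff, the mean activation of all test compounds plus 3 SD, cut at about 18% in these data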
Target sequence (P08912 whole entry, looked up): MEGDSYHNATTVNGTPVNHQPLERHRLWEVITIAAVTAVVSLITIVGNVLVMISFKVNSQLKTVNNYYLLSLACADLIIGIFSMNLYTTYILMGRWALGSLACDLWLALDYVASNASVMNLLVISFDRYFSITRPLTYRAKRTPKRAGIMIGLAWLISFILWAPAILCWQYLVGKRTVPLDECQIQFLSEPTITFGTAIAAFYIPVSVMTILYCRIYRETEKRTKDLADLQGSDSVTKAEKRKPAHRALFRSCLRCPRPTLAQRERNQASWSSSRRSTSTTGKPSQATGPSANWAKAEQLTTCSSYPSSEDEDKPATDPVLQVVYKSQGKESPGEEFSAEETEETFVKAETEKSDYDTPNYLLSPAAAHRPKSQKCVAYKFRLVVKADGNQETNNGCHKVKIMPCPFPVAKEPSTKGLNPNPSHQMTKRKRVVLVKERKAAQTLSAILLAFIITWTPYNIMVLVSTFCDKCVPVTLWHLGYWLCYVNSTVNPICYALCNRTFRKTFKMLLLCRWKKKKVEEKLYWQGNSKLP
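Probe or stimulus: acetylcholine, EC20 level; Assay system: human M5 receptor in CHO-K1 cells; Schedule: compound preincubation 140 s before EC20 acetylcholine addition; Technique: intracellular calcium via Fluo-8 fluorescence; Dosing: single-point, 3 µM nominal; Read-out basis: percent activation from peak-over-basal fluorescence ratio, scaled EC20-to-EC100 acetylcholine; Repeats: one well per compound, no replicates.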
M5 ag: CHRM5 agonism in calcium assay; activation, % at 3 µM; CHO-K1 hM5 cells, Fluo-8 calcium fluorescence; 0% DMSO wells, 100% maximal acetylcholine response; 0.19% of 360,000 active; P08912;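 active = activation above the run's mean over test compounds plus 3 SD, cut at about 23% in these data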;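 also: signal is peak over basal fluorescence ratio across the kinetic read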
CHRM4 PAM: CHRM4 positive allosteric modulation. P08173. CHO-K1 hM4/Gqi5, Fluo-8 calcium fluorescence, ACh EC20; 0% = ACh EC20, 100% = maximal ACh. activation, % at 3 µM. 0.4% of 360,000 active. AID 624126;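 active = activation above its plate's cutoff, the mean activation of sample wells plus 3 SD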
CHRM4 antagonist: CHRM4 antagonism in calcium assay. P08173. CHO-hM4 cells, ACh EC80, Fluo-8 calcium fluorescence. inhibition, % at 3 µM. 0.73% of 360,000 active;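 active = inhibition above its plate's cutoff, the mean inhibition of sample wells plus 3 SD, cut at about 27% in these data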;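 also: 0% = acetylcholine EC80 with DMSO and 100% = DMSO without agonist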
CHRM5 antagonist: CHRM5 antagonism in calcium assay; 0.59% of 360,000 active; P08912; inhibition, % at 3 µM; CHO-hM5 cells, Fluo-8 calcium fluorescence, ACh EC80;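 active = inhibition above a per-plate cutoff, the mean of that plate's test compounds plus 3 SD, cut at about 27% in these data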;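 also: 0% = acetylcholine EC80 with DMSO and 100% = DMSO without agonist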
M4 ag: CHRM4 agonism in calcium assay | 0.14% of 360,000 active | P08173 | activation, % at 3 µM | CHO-K1 hM4/Gqi5, Fluo-8 calcium fluorescence; vehicle 0%, full acetylcholine response 100%;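 active = activation above the run mean over all test wells plus 3 SD, cut at about 32% in these data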;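 also: peak over basal fluorescence ratio per well then scaled between controls; 0% = DMSO wells and 100% = acetylcholine at EC100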
* marks the source's active call; other numbers are inactive results. This is a sample that favours compounds with a hit; in the whole collection about 1.8% have one here.

SMILES	M5 PAM	M5 ag	CHRM4 PAM	CHRM4 antagonist	CHRM5 antagonist	M4 ag
CC1CCCN1CC#CC(O)(c1ccccc1)c1ccccc1 (configuration not stated)	-31	-19	-17	97*	99*	0
COc1ccc(N2C(=S)NC3CS(=O)(=O)CC32)cc1 (configuration not stated)	-8	-3	-26	28*	17	0
O=C(c1ccc(N2CCCCC2)c([N+](=O)[O-])c1)N1CCN(S(=O)(=O)c2ccccc2)CC1	-6	-2	-11	-1	4	9
CC(C)C[C@H](NC(=O)c1[nH]cnc1C(=O)N[C@@H](C)C(=O)OC(C)(C)C)C(=O)OC(C)(C)C	-5	-7	-3	3	9	0
Cc1cccn2c(=O)c(C=O)c(N3CCCCC3)nc12	20*	-2	13	-7	-9	3
O=c1c2cc(NC(=S)N3CCCC3)ccc2nc2n1CCCCC2	-21	-1	-15	1	21	17
O=C(CN1CCN(C(=O)CNC(=O)c2ccc3c(c2)OCO3)CC1)Nc1cccc(F)c1	19*	1	8	-17	-8	1
COC(=O)c1ccc(OCCN2C3=NCCN3c3ccccc32)cc1	-3	-8	-21	40*	-5	1
COc1ccc(Cn2c(O)c(C=Nc3ccccc3C(=O)O)c3ccccc3c2=O)cc1	13	3	16	-18	-3	-2
CCN1C(=O)[C@H]2[C@@H](c3ccc(C)cc3)N3C(=O)N(c4ccc(C)cc4)C(=O)[C@@]3(Cc3ccccc3)[C@H]2C1=O	6	0	18	-25	-4	5
CCOc1ccc2[nH]c(=O)c(CN(Cc3ccc(C)cc3)C(=O)N3CCCC3)cc2c1	-11	-2	-8	-5	32*	0
CCOc1ccc(/C=C/[N+](=O)[O-])c2ccccc12	-15	54*	-16	40*	86*	2
COC(=O)C1(C(=O)OC)C[C@H](/C=C/c2ccccc2)N(Cc2ccccc2OC)[C@@H]1c1ccccc1	3	2	11	-20	-18	2
CN(C)c1ccc(/C=C2\Oc3ccc(C#Cc4cccc(N)c4)cc3C2=O)cc1	-27	67*	-21	14	33*	96*
O=C(C=Cc1ccccn1)c1ccccc1	29*	9	5	-9	-32	2
CCc1cc(=O)[nH]c(SCCC(F)=C(F)F)n1	10	2	-1	4	-15	-1
Fc1cccc(Cc2c(-c3cccc(Cl)c3)nc3ccc(Cl)cn23)c1	-5	-1	-5	-15	-8	-1
COC(=O)CSc1[nH]c2ccc(F)cc2c1[N+](=O)[O-]	3	4	-6	-2	1	0
CCN1CCN(CC(=O)N2N=C(c3cccs3)CC2c2ccc(OC)c(OC)c2)C(=O)C1=O (configuration not stated)	6	-2	1	-12	6	0
COC(=O)C1CCN(C2CN(Cc3ccccc3)S(=O)(=O)C2)CC1 (configuration not stated)	6	3	-1	-8	0	1
c1ccc(-c2noc(C3CCC3)n2)nc1	18*	5	1	-7	-10	1
CC1(C(=O)O)COC(c2ccc(Cl)cc2)OC1 (configuration not stated)	5	-3	9	-1	2	1
CC(C)OC(=O)n1c(=S)oc2ccccc21	-3	0	7	2	3	0
Cc1ccc(C)c(OCc2cc(C(=O)N(C)Cc3nccs3)no2)c1	-8	-4	-4	9	28*	6
Cc1cccc(N2CCN(C(=O)CCn3c(=S)[nH]c4cc5c(cc4c3=O)OCO5)CC2C)c1 (configuration not stated)	-6	4	31*	40*	-2	6
SMILES	M5 PAM	M5 ag	CHRM4 PAM	CHRM4 antagonist	CHRM5 antagonist	M4 ag
CC(=O)Nc1cc(-c2cccc(N)c2)cn2c(-c3ccc(C(C)=O)cc3)cnc12	-4	1	-2	-7	10	6
COc1ccc(S(=O)(=O)N(C)CC(=O)NCc2ccccn2)cc1	-2	-2	-10	7	2	0
Cc1ccc(Cn2cccc(NC(=O)NC3CCCCC3)c2=O)cc1	34*	-5	4	2	-8	1
Cc1cccc(C)c1NC(=O)CNC(=O)CNC(=O)c1ccc2c(c1)OCO2	-1	4	23*	-11	8	0
O=C(c1ccc2c(c1)OCO2)C1CCCN(Cc2ccc(OC(F)F)cc2)C1 (configuration not stated)	-14	-6	-15	33*	6	9
O=C(OCC(=O)N1CCCC1=O)c1cccc(S(=O)(=O)N2CCOCC2)c1	32*	6	9	-6	-2	1
COc1ccc(C2CC3(CC(C)(C)NC(=S)N3)Oc3cc(O)cc(C)c32)cc1 (configuration not stated)	-7	0	-3	-6	10	2
COc1ccc(C(=O)Nc2c(N)nc(SCC(=O)Nc3ccc(NC(C)=O)cc3)[nH]c2=O)cc1	-8	-2	8	-6	8	1
CC(Oc1cccc2ccccc12)C(=O)N/N=C/c1cccnc1 (configuration not stated)	-2	-2	22*	-2	1	6
O=C(Nc1cc(=O)[nH]c2ncnn12)c1ccco1	0	0	6	14	1	0
COc1ccc(Oc2nc3c(c(=O)n(C)c(=O)n3C)n2Cc2ccccc2)cc1	12	-2	30*	0	-6	0
O=C1NC2c3ccccc3C(=O)N2c2c1cnn2-c1ccccc1 (configuration not stated)	3	-1	18*	-4	-5	2
Cc1cccc(Cc2ncc(C(F)(F)F)cc2Cl)c1	0	-2	-2	7	18	0
CN(NS(=O)(=O)c1ccc(Br)cc1)c1nc(C(F)(F)F)nc2ccccc12	-9	0	2	-10	29*	5
Cc1cc(CN(C)C(=O)c2ccc(OC3CCN(CCc4ccccc4)CC3)cc2)on1	-14	-7	-14	14	17	5
O=C(NN=Cc1c(O)ccc2ccccc12)c1ccncc1	-19	46*	-2	-3	9	11
OC[C@@H]1CN(Cc2ccccc2)C[C@H](n2cnc3c(NC4CC4)ncnc32)O1	-2	0	4	-5	7	1
CCCn1c(SCC(=O)Nc2cccc(F)c2)nc(O)cc1=O	-5	5	-11	27*	34*	41*
Cc1cccc(N(C(=O)CCC(=O)Nc2nccs2)C(C(=O)NC(C)(C)C)c2ccc(O)cc2)c1 (configuration not stated)	-6	-4	8	-5	9	1
